This is an account of results in ChEMBL document CHEMBL1132578, “New peptidic cysteine protease inhibitors derived from the electrophilic alpha-amino acid aziridine-2,3-dicarboxylic acid” (J Med Chem, 1999).

Assay [1] concerns the target Cathepsin B (Bos taurus) (UniProt P07688). The experiment in a line: Evaluated for second-order rate constants for the inactivation of mammalian lysosomal cathepsin B.
Assay [2] deals with T1, Pro-cathepsin H (Homo sapiens, UniProt P09668).
T1 sequence (P09668 whole entry): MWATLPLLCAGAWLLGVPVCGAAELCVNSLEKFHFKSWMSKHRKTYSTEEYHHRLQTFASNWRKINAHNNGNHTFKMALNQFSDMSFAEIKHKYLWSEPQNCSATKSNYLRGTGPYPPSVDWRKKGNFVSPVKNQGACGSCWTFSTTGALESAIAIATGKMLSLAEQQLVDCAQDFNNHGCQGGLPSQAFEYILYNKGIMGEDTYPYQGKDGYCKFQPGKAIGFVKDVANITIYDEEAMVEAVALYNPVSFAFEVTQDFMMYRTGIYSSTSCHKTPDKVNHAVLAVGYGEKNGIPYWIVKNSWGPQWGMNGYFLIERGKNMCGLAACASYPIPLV
The assay is described as follows: Inhibition constant for the non time dependent inhibition of Cathepsin H; no inhibition.

Assay [3] concerns the target Procathepsin L (Homo sapiens) (UniProt P07711). The experiment in a line: Evaluated for second-order rate constants for the inactivation of mammalian lysosomal cathepsin L.
The target of assay [4] is T2, Papain (Carica papaya) (UniProt P00784).
T2 sequence (whole entry): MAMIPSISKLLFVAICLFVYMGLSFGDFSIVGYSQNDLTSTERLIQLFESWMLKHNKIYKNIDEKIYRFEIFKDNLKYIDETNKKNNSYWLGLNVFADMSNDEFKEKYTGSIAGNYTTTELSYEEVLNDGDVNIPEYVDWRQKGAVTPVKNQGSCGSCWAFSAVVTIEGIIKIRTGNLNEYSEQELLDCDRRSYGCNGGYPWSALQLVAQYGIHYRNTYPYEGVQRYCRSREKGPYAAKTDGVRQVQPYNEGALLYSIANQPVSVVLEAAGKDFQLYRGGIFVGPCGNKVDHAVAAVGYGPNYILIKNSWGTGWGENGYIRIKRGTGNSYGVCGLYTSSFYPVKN
The experiment in a line: Second-order rate constants for the inactivation of papain (vacuolar plant enzyme). The essentials:
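Papain with L-BAPA (405 nm) in 50 mM phosphate pH 6.5, 5 mM EDTA, 5 mM cysteine, or with Z-Phe-Arg-AMC in phosphate pH 6.5 with DTT, EDTA, Brij 35; 25 °C. kobs at 3–7 inhibitor concentrations, continuous or dilution assay; k2nd = ki/Ki, or from linear kobs vs [I] when unsaturated; substrate-corrected (Km 2.5 mM L-BAPA, 0.09 mM Z-Phe-Arg-AMC).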

The next assay has as its target calpain I. The experiment in a line: Inhibition constant for the non time dependent inhibition of calpain I.
Assay [5] has as its target T1, Pro-cathepsin H. The assay is described as follows: Compound was evaluated for inhibition constant for the non-time dependent inhibition of Cathepsin H.
Assay [6] has as its target T2, Papain (Carica papaya). The experiment in a line: pH dependency of inhibition of papain with the compound at pH 5.2 [I] = 17 uM, incubation time = 30 minutes, [S] = 1.49 mM L-BAPA, [E] = 0.5 mg m/L. The procedure, abridged: (§1)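 Papain (0.5 mg/mL) with 1.49 mM L-BAPA, with or without 17 µM inhibitor for 30 min, at pH 5.2–8.0 (citrate pH 4–6, phosphate pH 6–8), 25 °C; nitroanilide release read at 405 nm. Activities are means of five assays; percent inhibition compares inhibited and uninhibited activity.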

Assay [7] has as its target T2, Papain (Carica papaya). The assay is described as follows: pH dependency of inhibition of papain with the compound at pH 6.0 [I] = 17 uM, incubation time = 30 minutes, [S] = 1.49 mM L-BAPA, [E] = 0.5 mg m/L. The essentials: as §1
The target in assay [8] is T2, Papain (Carica papaya). The assay is described as follows: pH dependency of inhibition of papain with the compound at pH 6.5 [I] = 17 uM, incubation time = 30 minutes, [S] = 1.49 mM L-BAPA, [E] = 0.5 mg m/L. The procedure, abridged:
as §1

Assay [9] deals with T2, Papain (Carica papaya). The assay is described as follows: pH dependency of inhibition of papain with the compound at pH 7.0 [I] = 17 uM, incubation time = 30 minutes, [S] = 1.49 mM L-BAPA, [E] = 0.5 mg m/L. The essentials: as §1
In assay [10] the target is T2, Papain (Carica papaya). The assay is described as follows: pH dependency of inhibition of papain with the compound at pH 8.0 [I] = 17 uM, incubation time = 30 minutes, [S] = 1.49 mM L-BAPA, [E] = 0.5 mg m/L. The essentials:
as §1

In assay [11] the target is T2, Papain (Carica papaya). The assay is described as follows: pH dependency of inhibition of papain without the compound at pH 5.2 mean values from five assays. The procedure, abridged:
as §1

In assay [12] the target is T2, Papain (Carica papaya). The experiment in a line: pH dependency of inhibition of papain without the compound at pH 6.0 mean values from five assays. The essentials: as §1
For assay [13], the target named is T2, Papain (Carica papaya). The assay is described as follows: pH dependency of inhibition of papain without the compound at pH 6.5 mean values from five assays. The essentials: as §1
Assay [14] deals with T2, Papain (Carica papaya). The experiment in a line: pH dependency of inhibition of papain without the compound at pH 7.0 mean values from five assays. The essentials: as §1
Assay [15] deals with T2, Papain (Carica papaya). The assay is described as follows: Percent inhibition of papain by the compound at pH 5.2. As to conditions: concentration not given here; call rule not given here. The procedure, abridged:
as §1

Assay [16] concerns the target T2, Papain (Carica papaya). The assay is described as follows: Percent inhibition of papain by the compound at pH 6.0. As to conditions: concentration not given here. The essentials: as §1
Assay [17] has as its target T2, Papain (Carica papaya). The assay is described as follows: Percent inhibition of papain by the compound at pH 6.5. As to conditions: concentration not given here. The essentials: as §1
Assay [18] deals with T2, Papain (Carica papaya). The experiment in a line: Percent inhibition of papain by the compound at pH 7.0. As to conditions: concentration not given here. The procedure, abridged: as §1
For assay [19], the target named is T2, Papain (Carica papaya). The assay is described as follows: Percent inhibition of papain by the compound at pH 8.0. As to conditions: concentration not given here. The essentials:
as §1

Assay [20] deals with T3, Calpain-1 catalytic subunit (Homo sapiens, UniProt P07384).
T3 sequence (P07384 whole entry): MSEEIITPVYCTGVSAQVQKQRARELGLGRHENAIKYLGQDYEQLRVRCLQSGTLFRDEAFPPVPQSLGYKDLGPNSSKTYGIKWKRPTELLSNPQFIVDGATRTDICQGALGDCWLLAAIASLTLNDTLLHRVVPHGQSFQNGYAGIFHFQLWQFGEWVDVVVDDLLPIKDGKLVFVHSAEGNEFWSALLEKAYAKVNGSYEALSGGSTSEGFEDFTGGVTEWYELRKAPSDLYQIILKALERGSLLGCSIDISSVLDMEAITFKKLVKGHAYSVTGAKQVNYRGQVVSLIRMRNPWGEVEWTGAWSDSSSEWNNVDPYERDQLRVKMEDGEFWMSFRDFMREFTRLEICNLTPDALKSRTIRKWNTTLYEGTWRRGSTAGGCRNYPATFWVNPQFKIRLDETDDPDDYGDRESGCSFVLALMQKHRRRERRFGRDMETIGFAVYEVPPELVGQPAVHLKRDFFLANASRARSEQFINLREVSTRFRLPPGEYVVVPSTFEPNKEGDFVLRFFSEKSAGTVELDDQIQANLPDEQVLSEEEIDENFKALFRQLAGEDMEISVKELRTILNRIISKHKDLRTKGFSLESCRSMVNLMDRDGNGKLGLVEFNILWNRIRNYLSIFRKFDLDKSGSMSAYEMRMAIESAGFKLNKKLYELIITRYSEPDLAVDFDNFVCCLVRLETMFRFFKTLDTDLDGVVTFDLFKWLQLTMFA
The assay is described as follows: Compound was evaluated for inhibition constant for the non-time dependent inhibition of Calpain 1; no inhibition. Details: species or system Sus scrofa.

Assay [21] addresses T2, Papain (Carica papaya). The experiment in a line: pH dependency of inhibition of papain without the compound at pH 8.0 mean values from five assays. The essentials: as §1
Assay [22] has as its target Cathepsin B (Bos taurus) (UniProt P07688).
Assay [23] addresses Procathepsin L (Homo sapiens) (UniProt P07711). The note with it: Paramecium tetraurelia.
Assay [24] concerns the target T2, Papain (Carica papaya).
Assay [25] has as its target T2, Papain (Carica papaya). The source holds these as a separate data set.
Assay [26] has as its target T2, Papain (Carica papaya). The source holds these as a separate data set.
Assay [27] deals with T2, Papain (Carica papaya). The source holds these as a separate data set.

Chain of Procathepsin L (Homo sapiens) (P07711 114-333 limits assumed): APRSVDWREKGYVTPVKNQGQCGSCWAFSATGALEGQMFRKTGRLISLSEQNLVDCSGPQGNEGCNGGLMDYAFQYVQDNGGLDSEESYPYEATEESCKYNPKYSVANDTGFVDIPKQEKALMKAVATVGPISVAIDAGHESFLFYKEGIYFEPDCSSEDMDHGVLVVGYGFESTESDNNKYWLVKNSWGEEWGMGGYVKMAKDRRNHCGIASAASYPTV

As for `CCOC(=O)[C@@H]1[C@@H](C(=O)OCC)N1C(=O)[C@H](C)NC(=O)OCc1ccccc1`, the ki/Ki worked out at 1.12 M⁻¹ s⁻¹ on Cathepsin B (Bos taurus) [1], 5.08 M⁻¹ s⁻¹ in [3] and 1.22 M⁻¹ s⁻¹ at Papain (Carica papaya) [4]. Besides, the Ki result at Pro-cathepsin H [2] was “Not Active”; at calpain I it was 160 µM.
In general, inhibition refers to the change of the read-out against control, counted positive when it falls. Low values mean a weak effect, high ones a strong effect. `CCOC(=O)[C@@H]1[C@@H](C(=O)OCC)N1C(=O)[C@H](Cc1ccccc1)NC(=O)OC(C)(C)C`: the Ki at Pro-cathepsin H [5] is 210 µM; in assay [20] it was “Not Active”. Further, the Activity on Papain (Carica papaya) [6] is 1.86 mU/mL; on Papain (Carica papaya) [7], 1.38 mU/mL; at Papain (Carica papaya) [8], 0.98 mU/mL; on Papain (Carica papaya) [9] it was 0.75 mU/mL; on Papain (Carica papaya) [10] it was 0.75 mU/mL; at Papain (Carica papaya) [11] it was 6.54 mU/mL. The Activity on Papain (Carica papaya) [12] stood at 7.33 mU/mL; on Papain (Carica papaya) [13], 7.38 mU/mL; on Papain (Carica papaya) [14], 7.33 mU/mL; at Papain (Carica papaya) [21] it was 7.31 mU/mL. Moreover, the inhibition turned out to be 71.6% on Papain (Carica papaya) [15]; 81.1% at Papain (Carica papaya) [16]; 86.7% against Papain (Carica papaya) [17]; 89.8% on Papain (Carica papaya) [18]; 89.7% against Papain (Carica papaya) [19]. The ki/Ki at Cathepsin B (Bos taurus) [22] stood at 2.08 M⁻¹ s⁻¹; in assay [23], 1.08 M⁻¹ s⁻¹; at Papain (Carica papaya) [24], 6.8 M⁻¹ s⁻¹; at Papain (Carica papaya) [25], 1.2 M⁻¹ s⁻¹; at Papain (Carica papaya) [26], 7.07 M⁻¹ s⁻¹; on Papain (Carica papaya) [27], 6.83 M⁻¹ s⁻¹.
